ChEMBL document CHEMBL1240321, “Cyclostreptin binds covalently to microtubule pores and lumenal taxoid binding sites” (Nat Chem Biol, 2007)
Calls of active or inactive are those of the source. The rule behind the calls is not given here.

How the values were obtained:
A2780 [1] = assay: Induction of mitotic cell cycle arrest in human A2780 cells assessed as accumulation of cells at G1/G0 phase at 5 uM after 24 hrs by flow cytometry (Rvb= 60%); format: functional
A2780 [2] = assay: Induction of mitotic cell cycle arrest in human A2780 cells assessed as accumulation of cells at SubG1 phase at 5 uM after 24 hrs by flow cytometry (Rvb= 2.5%); format: functional
A549 [3] = assay: Cytotoxicity against human A549 cells at 5 uM; format: functional, cell-based
1A9/ptx-22 = assay: Cytotoxicity against human 1A9PTX22 cells at 5 uM; format: functional, cell-based
1A9/ptx-10 = assay: Cytotoxicity against human 1A9PTX10 cells at 5 uM; format: functional, cell-based
A2780-1A9 = assay: Cytotoxicity against human A2780-1A9 cells at 5 uM; format: functional, cell-based
A2780 ADR = assay: Cytotoxicity against human A2780AD cells at 5 uM; format: functional, cell-based
A2780 [4] = assay: Cytotoxicity against human A2780 cells at 5 uM; format: functional, cell-based
[5] = Induction of mitotic cell cycle arrest in human A2780AD cells assessed as accumulation of cells at G2+M phase at 5 uM after 24 hrs by flow cytometry (Rvb= 20.5%); format: functional, A2780 ADR
[6] = Induction of mitotic cell cycle arrest in human A2780AD cells assessed as accumulation at S phase at 5 uM after 24 hrs by flow cytometry (Rvb= 16.2%); format: functional, A2780 ADR
[7] = Induction of mitotic cell cycle arrest in human A2780AD cells assessed as accumulation of cells at G1/G0 phase at 5 uM after 24 hrs by flow cytometry (Rvb= 59.2%); format: functional, A2780 ADR
[8] = Induction of mitotic cell cycle arrest in human A2780AD cells assessed as accumulation of cells at SubG1 phase at 5 uM after 24 hrs by flow cytometry (Rvb= 4.1%); format: functional, A2780 ADR
A2780 [9] = assay: Induction of mitotic cell cycle arrest in human A2780 cells assessed as accumulation of cells at G2+M phase at 5 uM after 24 hrs by flow cytometry (Rvb= 20%); format: functional
A2780 [10] = assay: Induction of mitotic cell cycle arrest in human A2780 cells assessed as accumulation at S phase at 5 uM after 24 hrs by flow cytometry (Rvb= 17.5%); format: functional
[11] = Binding affinity to microtubule
[12] = Displacement of [3H]discodermolide from microtubule assessed as bound radioligand level at 20 uM treated after radioligand addition by competitive binding assay
[13] = Displacement of [3H]discodermolide from microtubule assessed as bound radioligand level at 20 uM treated before radioligand addition by competitive binding assay
A549 [14] = assay: Cytotoxicity against human A549 cells; format: functional, cell-based
[15] = Cytotoxicity against human A2780-1A9 cells; format: functional, cell-based
[16] = Cytotoxicity against human A2780AD cells; format: functional, cell-based; details: A2780 ADR
A2780 [17] = assay: Cytotoxicity against human A2780 cells; format: functional, cell-based
[18] = Displacement of [3H]epothilone B from microtubule assessed as bound radioligand level at 20 uM treated before radioligand addition by competitive binding assay
[19] = Displacement of [3H]paclitaxel from microtubule assessed as bound radioligand level at 20 uM treated after radioligand addition by competitive binding assay
[20] = Displacement of [3H]paclitaxel from microtubule assessed as bound radioligand level at 20 uM treated before radioligand addition by competitive binding assay
[21] = Displacement of [3H]epothilone B from microtubule assessed as bound radioligand level at 20 uM treated after radioligand addition by competitive binding assay
[22] = Binding affinity to microtubule pretreated with cyclostreptin
Outline: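 Glutaraldehyde-crosslinked microtubules (60 µM) were preincubated overnight at 22 °C with 66 µM cyclostreptin in GAB (3.4 M glycerol, 10 mM NaPi, 1 mM EGTA, 6 mM MgCl2, pH 6.7) plus 0.1 mM GTP, then dialyzed 5 h against the same buffer. Flutax-2 (50 nM) was titrated with these microtubules, and the association constant for Flutax-2 binding was calculated.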

A2780 [23] = assay: Induction of mitotic cell cycle arrest in human A2780 cells assessed as accumulation at S phase at 15 nM after 24 hrs by flow cytometry (Rvb= 17.5%); format: functional
A2780 [24] = assay: Induction of mitotic cell cycle arrest in human A2780 cells assessed as accumulation of cells at G1/G0 phase at 15 nM after 24 hrs by flow cytometry (Rvb= 60%); format: functional
A2780 [25] = assay: Induction of mitotic cell cycle arrest in human A2780 cells assessed as accumulation of cells at SubG1 phase at 15 nM after 24 hrs by flow cytometry (Rvb= 2.5%); format: functional
A549 [26] = assay: Induction of mitotic cell cycle arrest in human A549 cells assessed as accumulation of cells at G2+M phase at 20 nM after 24 hrs by flow cytometry (Rvb= 19.6%); format: functional
A549 [27] = assay: Induction of mitotic cell cycle arrest in human A549 cells assessed as accumulation of cells at G1/G0 phase at 20 nM after 24 hrs by flow cytometry (Rvb= 39.2%); format: functional
A549 [28] = assay: Induction of mitotic cell cycle arrest in human A549 cells assessed as accumulation of cells at SubG1 phase at 20 nM after 24 hrs by flow cytometry (Rvb= 25%); format: functional
[29] = Cytotoxicity against human 1A9PTX22 cells; format: functional, cell-based; details: 1A9/ptx-22
[30] = Cytotoxicity against human 1A9PTX10 cells; format: functional, cell-based; details: 1A9/ptx-10
[31] = Induction of mitotic cell cycle arrest at G1/G0 phase in potoroo PtK2 cells 10 uM after 7 hrs by flow cytometry (Rvb= 60%); format: functional, Potorous tridactylus
[32] = Induction of micronucleation in potoroo PtK2 cells at 10 uM after 7 hrs by flow cytometry; format: functional, Potorous tridactylus
[33] = Induction of micronucleation in potoroo PtK2 cells at 5 uM after 7 hrs by flow cytometry; format: functional, Potorous tridactylus
[34] = Induction of micronucleation in potoroo PtK2 cells at 2 uM after 7 hrs by flow cytometry; format: functional, Potorous tridactylus
PtK2 [35] = assay: Induction of microtubule bundle formation in potoroo PtK2 cells at 5 uM after 7 hrs by flow cytometry; format: cell-based; details: Potorous tridactylus
PtK2 [36] = assay: Induction of microtubule bundle formation in potoroo PtK2 cells at 2 uM after 7 hrs by flow cytometry; format: cell-based; details: Potorous tridactylus
A2780 [37] = assay: Induction of mitotic cell cycle arrest in human A2780 cells assessed as accumulation of cells at G2+M phase at 15 nM after 24 hrs by flow cytometry (Rvb= 20%); format: functional
PtK2 [38] = assay: Displacement of Flutax-2 from microtubule in potoroo PtK2 cells at 100 uM; details: Potorous tridactylus
PtK2 [39] = assay: Induction of micronucleation in potoroo PtK2 cells at 10 uM after 7 hrs by flow cytometry; details: Potorous tridactylus
[40] = Micronucleation in potoroo PtK2 cells at 10 uM treated for 7 hrs followed by compound washout measured after 48 hrs by flow cytometry; details: Potorous tridactylus
PtK2 [41] = assay: Induction of microtubule bundle formation in potoroo PtK2 cells at 10 uM treated for 7 hrs followed by compound washout measured after 48 hrs; details: Potorous tridactylus

Structure (SMILES): CC1=C[C@H]2[C@@H](O)[C@H](C)[C@@H](O)[C@@H]2[C@H]2[C@@H]3[C@H]4C(=O)O[C@@H]5CC[C@@](C)(O[C@@H]4[C@@H]5C)[C@@H]3C[C@@H]12
- Activity (A2780 [1]): 58.7%
- Activity (A2780 [2]): 2.8%
- Activity (A549 [3]): inactive
- Activity (1A9/ptx-22): inactive
- Activity (1A9/ptx-10): inactive
- Activity (A2780-1A9): inactive
- Activity (A2780 ADR): inactive
- Activity (A2780 [4]): inactive
- Activity [5]: 21.5%
- Activity [6]: 19.6%
- Activity [7]: 56.9%
- Activity [8]: 2%
- Activity (A2780 [9]): 16%
- Activity (A2780 [10]): 22.5%

Structure (SMILES): CC1=C[C@H]2[C@@H](O)[C@H](C)[C@@H](O)[C@@H]2[C@H]2[C@H]3[C@@H](C[C@@H]12)[C@@]1(C)CC[C@H]2OC(=O)[C@]34O[C@@]4(O1)[C@@H]2C
- Activity (A549 [3]): inactive
- Activity (1A9/ptx-22): inactive
- Activity (1A9/ptx-10): inactive
- Activity (A2780-1A9): inactive
- Activity (A2780 ADR): inactive
- Activity (A2780 [4]): inactive

Structure (SMILES): C=C/C=C\[C@H](C)[C@H](OC(N)=O)[C@@H](C)[C@H](O)[C@@H](C)C/C(C)=C\[C@H](C)[C@@H](O)[C@@H](C)/C=C\[C@@H](O)C[C@@H]1OC(=O)[C@H](C)[C@@H](O)[C@H]1C [DISERMOLIDE]
- Kd [11]: 0.18 nM
- Activity [12]: 27%
- Activity [13]: 31%

Structure (SMILES): CC(=O)O[C@@]12CO[C@@H]1C[C@H](O)[C@@]1(C)C(=O)[C@H](O)C3=C(C)[C@@H](OC(=O)[C@H](O)[C@@H](NC(=O)OC(C)(C)C)c4ccccc4)C[C@@](O)([C@@H](OC(=O)c4ccccc4)[C@H]21)C3(C)C [DOCETAXEL]
- IC50 (A549 [14]): 7.2 nM
- IC50 [15]: 0.6 nM
- IC50 [16]: 285 nM
- IC50 (A2780 [17]): 0.5 nM

Structure (SMILES): C/C(=C\c1csc(C)n1)[C@@H]1C[C@@H]2O[C@@H]2CCC[C@H](C)[C@H](O)[C@@H](C)C(=O)C(C)(C)[C@@H](O)CC(=O)O1 [EPOTHILONE A]
- Activity [18]: 49%
- Activity [19]: 46%
- Activity [20]: 49%
- Kd [11]: 28 nM
- Activity [12]: 95%
- Activity [13]: 96%
- Activity [21]: 49%

Structure (SMILES): CC(=O)O[C@H]1C(=O)[C@]2(C)[C@@H](OC(=O)[C@H](C)NC(=O)c3ccc(-c4c5cc(F)c(=O)cc-5oc5cc(O)c(F)cc45)c(C(=O)O)c3)C[C@H]3OC[C@@]3(OC(C)=O)[C@H]2[C@H](OC(=O)c2ccccc2)[C@]2(O)C[C@H](OC(=O)[C@H](O)[C@@H](NC(=O)c3ccccc3)c3ccccc3)C(C)=C1C2(C)C [FLUTAX 2]
- Kd [11]: 14 nM
- Activity [22]: inactive

Structure (SMILES): CC(=O)O[C@H]1C(=O)[C@@]2(C)[C@H]([C@H](OC(=O)c3ccccc3)[C@]3(O)C[C@H](OC(=O)[C@H](O)[C@@H](NC(=O)c4ccccc4)c4ccccc4)C(C)=C1C3(C)C)[C@]1(OC(C)=O)CO[C@@H]1C[C@@H]2O [PACLITAXEL]
- Activity (A2780 [23]): 7%
- Activity (A2780 [24]): 6.5%
- Activity (A2780 [25]): 15.7%
- Activity (A549 [26]): 8.85%
- Activity (A549 [27]): 8.4%
- Activity (A549 [28]): 36.9%
- IC50 [29]: 19 nM
- IC50 [30]: 30 nM
- IC50 [15]: 1.1 nM
- IC50 [16]: 900 nM
- Activity [31]: 50%
- Activity [32]: 4%
- Activity [33]: 4%
- Activity [34]: 4%
- Activity (PtK2 [35]): 4%
- Activity (PtK2 [36]): 4%
- Kd [11]: 70 nM
- Activity (A2780 [37]): 70.8%
- Activity (PtK2 [38]): Active
- Activity (PtK2 [39]): 4%
- Activity at 10 µM [40]: 40%
- Activity (PtK2 [41]): Active

Structure (SMILES): C/C(=C\c1csc(C)n1)[C@@H]1C[C@@H]2O[C@]2(C)CCC[C@H](C)[C@H](O)[C@@H](C)C(=O)C(C)(C)[C@@H](O)CC(=O)O1 [PATUPILONE]
- Activity [18]: 9%
- Activity [19]: 31%
- Activity [20]: 33%
- Kd [11]: 1.3 nM
- Activity [12]: 76%
- Activity [13]: 79%
- Activity [21]: 9%
